Data on 32 compounds can be found in ChEMBL document CHEMBL4261600 (Eur J Med Chem, 2018).

In one assay the test system is MV4-11. The experiment in a line: Antiproliferative activity against human MV4-11 cells after 72 hrs by Celltiter-Glo assay. It counts as functional. The following applies: MV4-11, 72 h. The gist of the method: (§1)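 Cells seeded at 3000/well in 96-well plates, exposed to serially diluted compound for 72 h at 37 °C, 5% CO2. Viability read by CellTiter-Glo luminescence and normalized to DMSO control. GI50 derived from curve fit, mean of three independent measurements. Culture media: DMEM/10% FBS for adherent lines; IMDM for MV4-11 and MEC-1/2; RPMI 1640 for suspension lines and CHL.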
In general terms: In ATP-based viability assays light output follows the ATP content of the culture.

Assay [1] can be described thus: Antiproliferative activity against Chinese hamster CHL cells after 72 hrs by Celltiter-Glo assay. The note with it: Cricetulus griseus.
A short description of assay [2]: Antiproliferative activity against human MEC1 cells after 72 hrs by Celltiter-Glo assay. It is filed as functional. The following applies: MEC1, 72 h. The gist of the method:
as §1

For a further assay, the target named is CDK9/Cyclin K (Homo sapiens, UniProt P50750). The experiment in a line: Inhibition of CDK9/Cyclin K (unknown origin) using PDKtide as substrate incubated at 37 degreeC for 1 hr followed by incubation at room temperature for 5 mins by ADP-Glo reagent based luminescence assay. It is filed as protein-complex assay. (In general: ADP-Glo turns the ADP formed in a reaction into a luminescent signal.)
Sequence of CDK9/Cyclin K (P50750 whole entry): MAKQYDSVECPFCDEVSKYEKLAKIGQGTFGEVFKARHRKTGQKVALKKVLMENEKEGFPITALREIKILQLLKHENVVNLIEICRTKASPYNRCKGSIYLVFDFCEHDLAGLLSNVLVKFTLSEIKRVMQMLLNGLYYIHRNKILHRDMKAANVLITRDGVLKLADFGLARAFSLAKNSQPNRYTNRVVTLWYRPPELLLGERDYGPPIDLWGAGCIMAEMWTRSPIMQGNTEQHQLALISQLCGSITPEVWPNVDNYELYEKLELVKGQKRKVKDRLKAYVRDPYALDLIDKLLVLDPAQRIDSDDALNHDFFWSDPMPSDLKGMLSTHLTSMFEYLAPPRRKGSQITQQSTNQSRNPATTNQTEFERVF
Sequence of CDK9/Cyclin K (O75909 whole entry, further chain): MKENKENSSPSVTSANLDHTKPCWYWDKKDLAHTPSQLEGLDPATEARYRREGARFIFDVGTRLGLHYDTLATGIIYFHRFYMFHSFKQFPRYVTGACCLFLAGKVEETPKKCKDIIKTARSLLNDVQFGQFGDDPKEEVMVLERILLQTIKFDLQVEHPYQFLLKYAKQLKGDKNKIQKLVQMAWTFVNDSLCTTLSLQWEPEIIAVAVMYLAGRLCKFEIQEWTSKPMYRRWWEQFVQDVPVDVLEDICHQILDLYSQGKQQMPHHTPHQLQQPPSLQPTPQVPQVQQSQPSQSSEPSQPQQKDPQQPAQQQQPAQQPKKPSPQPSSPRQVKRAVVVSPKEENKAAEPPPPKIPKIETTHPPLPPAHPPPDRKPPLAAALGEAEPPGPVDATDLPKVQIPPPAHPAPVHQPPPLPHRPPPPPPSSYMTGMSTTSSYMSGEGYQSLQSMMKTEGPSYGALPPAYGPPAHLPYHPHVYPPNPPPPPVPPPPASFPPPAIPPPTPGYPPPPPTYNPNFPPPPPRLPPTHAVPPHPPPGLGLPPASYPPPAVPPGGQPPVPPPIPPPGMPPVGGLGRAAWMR

Structures are written as SMILES.

As usually defined, the GI50 is the concentration at which growth is held to half of that of the control. As a reminder, the IC50 is the concentration that inhibits the measured activity by half. For `COCCN[C@H]1CC[C@H](Nc2cc(-c3csc(SCC4CCOCC4)n3)c(Cl)cn2)CC1`, the 50% growth inhibitory concentration (GI50) in the assay on MV4-11 amounted to 340 nM; in assay [1], 5600 nM; in assay [2], 800 nM. Moreover, the half-maximal inhibitory concentration (IC50) on CDK9/Cyclin K worked out at 14 nM.
In the case of `CC(=O)N[C@H]1CC[C@H](Nc2cc(-c3csc(NCC4CCOCC4)n3)c(Cl)cn2)CC1`, the concentration for 50% growth inhibition (GI50) with MV4-11 is 3600 nM; in assay [1], over 10000 nM; in assay [2] it was over 10000 nM. On CDK9/Cyclin K, this compound registered an IC50 of 101 nM.
Take `COCCN[C@H]1CC[C@H](Oc2cc(-c3csc(NCC4CCOCC4)n3)c(Cl)cn2)CC1`: the figures for the GI50 (in the assay with MV4-11; in assay [1]; in assay [2]) were 7700 nM, over 10000 nM and over 10000 nM, respectively. In addition, inhibition on CDK9/Cyclin K was half-maximal at 1670 nM (IC50).
On to `COCCN[C@H]1CC[C@H](Nc2cc(-c3csc(NCC4CCOCC4)n3)c(C)cn2)CC1`, for which the 50% growth inhibitory concentration (GI50) is 1620 nM in the assay with MV4-11, 5010 nM in assay [1] and 3560 nM in assay [2]. This compound also displayed an IC50 against CDK9/Cyclin K of 253 nM.
For `COCCN[C@H]1CC[C@H](Nc2cc(-c3csc(OCC4CCOCC4)n3)c(Cl)cn2)CC1` the same measures were 570 nM, 3300 nM, 1400 nM and 28 nM.
`COCCN[C@H]1CC[C@H](Nc2cc(-c3csc(NCC4CCOC4)n3)c(Cl)cn2)CC1` (stereo partly drawn): the results for the 50% growth inhibitory concentration (GI50) (with MV4-11; in assay [1]; in assay [2]) were 493 nM, over 10000 nM and 883 nM, respectively. For the same compound, at CDK9/Cyclin K, the concentration for half-maximal inhibition (IC50) is 90 nM.
Consider `N[C@H]1CC[C@H](CNc2cc(-c3csc(NCC4CCOCC4)n3)c(Cl)cn2)CC1`, for which the GI50 in the assay with MV4-11 was 1900 nM; in assay [1], 3900 nM; in assay [2], over 10000 nM. Further, at CDK9/Cyclin K, the IC50 was found to be 84 nM.
As to `COCCN[C@H]1CC[C@H](Nc2cc(-c3csc(NCC4CCOCC4)n3)ccn2)CC1`, the GI50 was determined as 910 nM in the assay on MV4-11, 1200 nM in assay [1] and 2500 nM in assay [2]. Besides, the IC50 against CDK9/Cyclin K came out at 114 nM.
Consider `Clc1cnc(Nc2ccccc2)cc1-c1csc(NCC2CCOCC2)n1`, for which the GI50 (in the assay with MV4-11; in assay [1]; in assay [2]) was over 10000 nM throughout. For the same compound, at CDK9/Cyclin K, the IC50 is 238 nM.
As for `Fc1cc(-c2csc(NCC3CCOCC3)n2)c(Cl)cn1`, the GI50 (in the assay with MV4-11; in assay [1]; in assay [2]) was over 10000 nM throughout. Further, the IC50 against CDK9/Cyclin K was 557 nM.
With `COCCN[C@H]1CC[C@H](Nc2cc(-c3csc(NCc4ccccc4)n3)c(Cl)cn2)CC1`, the results for the concentration for 50% growth inhibition (GI50) (with MV4-11; in assay [1]; in assay [2]) were 330 nM, 1000 nM and 470 nM, respectively. At CDK9/Cyclin K, the IC50 is 14 nM.
In the same order, the values of `COCCN[C@H]1CC[C@H](Nc2cc(-c3csc(NCC4CCCCC4)n3)c(Cl)cn2)CC1` are 820 nM, 8000 nM, 850 nM and 27 nM.
With `COCCN[C@H]1CC[C@H](Nc2cc(-c3csc(NCC4CC4)n3)c(Cl)cn2)CC1`, the GI50 in the assay on MV4-11 worked out at 740 nM; in assay [1], 1400 nM; in assay [2], 890 nM. On CDK9/Cyclin K, this compound displayed a concentration for half-maximal inhibition (IC50) of 96 nM.
On to `O=C(Nc1cc(-c2csc(NCC3CCOCC3)n2)c(Cl)cn1)c1ccc(F)cc1`, for which the GI50 was found to be 550 nM with MV4-11, 930 nM in assay [1] and 3600 nM in assay [2]. Moreover, half-maximal inhibition at CDK9/Cyclin K (IC50) required 2300 nM.
On to `N[C@H]1CC[C@H](Nc2cc(-c3csc(NCC4CCOCC4)n3)c(Cl)cn2)CC1`, for which the GI50 in the assay on MV4-11 turned out to be 140 nM; in assay [1], 3500 nM; in assay [2], 270 nM. At CDK9/Cyclin K, this compound yielded a half-inhibitory concentration (IC50) of 22 nM.
For `CCOCCN[C@H]1CC[C@H](Nc2cc(-c3csc(NCC4CCOCC4)n3)c(Cl)cn2)CC1`, the concentration for 50% growth inhibition (GI50) was found to be 497 nM with MV4-11, 2820 nM in assay [1] and 634 nM in assay [2]. The compound also returned a concentration for half-maximal inhibition (IC50) on CDK9/Cyclin K of 51 nM.
For `COC[C@@H](C)N[C@H]1CC[C@H](Nc2cc(-c3csc(NCC4(C#N)CCOCC4)n3)c(Cl)cn2)CC1` [TAMBICICLIB] the same measures were 14 nM, 1100 nM, 47 nM and 9 nM.
In the case of `COCCN[C@H]1CC[C@H](Nc2cc(-c3csc(NCC(F)(F)F)n3)c(Cl)cn2)CC1`, the GI50 in the assay with MV4-11 was 752 nM; in assay [1], 877 nM; in assay [2] it was 1100 nM. The same compound came in with an IC50 at CDK9/Cyclin K of 17 nM.
Take `CC(C)(C)OC(=O)Nc1nc(-c2cc(F)ncc2Cl)cs1`: the GI50 (with MV4-11; in assay [1]; in assay [2]) was over 10000 nM each time. On CDK9/Cyclin K, this compound displayed an IC50 of over 10000 nM.
With `COCCN[C@H]1CC[C@H](Nc2cc(-c3csc(NCc4ccc(F)cc4)n3)c(Cl)cn2)CC1`, the 50% growth inhibitory concentration (GI50) turned out to be 880 nM with MV4-11, 1100 nM in assay [1] and 450 nM in assay [2]. The same compound showed an IC50 against CDK9/Cyclin K of 2 nM.
Regarding `COCCN[C@H]1CC[C@H](Nc2cc(-c3csc(NCC4C5CC6CC(C5)CC4C6)n3)c(Cl)cn2)CC1` (stereo partly drawn), the GI50 in the assay on MV4-11 came out at 3460 nM; in assay [1] it was 2040 nM; in assay [2] it was 6310 nM. Besides, half-maximal inhibition against CDK9/Cyclin K (IC50) required 94 nM.
Turning to `O=C(N[C@H]1CC[C@H](Nc2cc(-c3csc(NCC4CCOCC4)n3)c(Cl)cn2)CC1)C1CC1`, the GI50 (with MV4-11; in assay [1]; in assay [2]) was over 10000 nM in each case. Also, it took 150 nM to reach half-maximal inhibition against CDK9/Cyclin K (IC50).
For the compound `COC[C@H](C)N[C@H]1CC[C@H](Nc2cc(-c3csc(NCC4(C#N)CCOCC4)n3)c(Cl)cn2)CC1`, the GI50 stood at 121 nM with MV4-11, 1250 nM in assay [1] and 537 nM in assay [2]. This compound showed a 50% inhibitory concentration (IC50) at CDK9/Cyclin K of 10 nM.
For `COCCNc1cc(-c2csc(NCC3CCOCC3)n2)c(Cl)cn1`, the concentration for 50% growth inhibition (GI50) (in the assay on MV4-11; in assay [1]; in assay [2]) was over 10000 nM each time. The compound further returned an IC50 against CDK9/Cyclin K of 1040 nM.
Turning to `COC[C@@H](C)N[C@H]1CC[C@H](Nc2cc(-c3csc(NCC4CCOCC4)n3)c(Cl)cn2)CC1`, the concentration for 50% growth inhibition (GI50) is 140 nM in the assay with MV4-11, 1100 nM in assay [1] and 310 nM in assay [2]. Further, on CDK9/Cyclin K, it took 733 nM to reach half-maximal inhibition (IC50).
`COCC(=O)N[C@H]1CC[C@H](Nc2cc(-c3csc(NCC4CCOCC4)n3)c(Cl)cn2)CC1`: the GI50 (in the assay with MV4-11; in assay [1]; in assay [2]) was over 10000 nM each time. The same compound returned an IC50 against CDK9/Cyclin K of 1890 nM.
On to `CNc1nc(-c2cc(N[C@H]3CC[C@H](NCCOC)CC3)ncc2Cl)cs1`, for which the GI50 stood at 530 nM in the assay on MV4-11, 1900 nM in assay [1] and 1400 nM in assay [2]. On CDK9/Cyclin K, the IC50 was 101 nM.
In the case of `COCCN[C@H]1CC[C@H](Nc2cc(-c3csc(NCC4CCOCC4)n3)c(Cl)cn2)CC1`, the concentration for 50% growth inhibition (GI50) in the assay with MV4-11 came out at 170 nM; in assay [1], 534 nM; in assay [2], 1240 nM. The midpoint of inhibition at CDK9/Cyclin K, the IC50, lay at 2 nM.
Regarding `COCCN[C@H]1CC[C@H](Nc2cc(-c3csc(NCC4CCCC4)n3)c(Cl)cn2)CC1`, the 50% growth inhibitory concentration (GI50) is 2160 nM in the assay with MV4-11, over 10000 nM in assay [1] and 2940 nM in assay [2]. At CDK9/Cyclin K, this compound yielded a half-inhibitory concentration (IC50) of 80 nM.
Take `COCCCN[C@H]1CC[C@H](Nc2cc(-c3csc(NCC4CCOCC4)n3)c(Cl)cn2)CC1`: the GI50 in the assay with MV4-11 was determined as 1090 nM; in assay [1] it was 2030 nM; in assay [2], 2610 nM. This compound registered an IC50 on CDK9/Cyclin K of 12 nM.
`COC[C@H](C)N[C@H]1CC[C@H](Nc2cc(-c3csc(NCC4CCOCC4)n3)c(Cl)cn2)CC1`: the GI50 with MV4-11 stood at 440 nM; in assay [1], 3600 nM; in assay [2], 1300 nM. At CDK9/Cyclin K, the half-inhibitory concentration (IC50) was over 10000 nM.
As to `COCCN[C@H]1CC[C@H](Nc2cc(-c3csc(NCC4CCC4)n3)c(Cl)cn2)CC1`, the figures for the GI50 (in the assay with MV4-11; in assay [1]; in assay [2]) were over 10000 nM, 1290 nM and 2260 nM, respectively. In addition, the half-inhibitory concentration (IC50) on CDK9/Cyclin K came out at 107 nM.
